Laboratory results from PubChem BioAssay.
Activity calls are given as the source filed them.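 How the source made its calls: active means growth inhibition above 25% in both replicates, a cutoff set 3 SD above the mean; inconclusive means above 25% in only one replicate; inactive means the rest.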

Test: OD615 S. cerevisiae growth inhibition, permissive medium, pilot counter-assay, permissive growth control for S. cerevisiae lifespan shortening project (AID 705)
Conditions: OD615, 24 h, at 10 µM, hits give high values
Procedure, shortened: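 Material: engineered DeaD yeast; compound dosing: one dose 10 µM, DMSO 0.25% final; measure: yeast growth inhibition indicated by reduced 24 h OD615; detection: OD615 turbidity read; incubation: cells pre-grown 4 h, then 24 h compound exposure, 30 °C humidified; medium: permissive synthetic complete medium with raffinose and galactose carbon sources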

SMILES | growth inhibition
COc1ccc(C(=O)OCCN2C(=O)c3ccccc3C2=O)cc1OC | 6.76% (inactive)
CCOC(=O)C1CCN(C(=O)c2ccc(NC(=O)C3CCCO3)cc2)CC1 (stereo not given) | -14.9% (inactive)
COCC(=O)NCc1nc2ccccc2[nH]1 | -12.6% (inactive)
COc1ccc(NC2=NCC(=O)N2c2ccccc2)c(OC)c1 | -19.2% (inactive)
O=C(NCc1nc2ccccc2[nH]1)c1ccc(S(=O)(=O)N2CCOCC2)cc1 | -9.52% (inactive)
COc1ccccc1N1CCN(C2=CC(=O)CCC2)CC1 | -17.3% (inactive)
CCn1cc(C(=O)N2CCN(c3ccccn3)CC2)c2cc(OC)c(OC)cc2c1=O | -18% (inactive)
Cc1ccc(Cc2cnc(N)s2)o1 | -11.3% (inactive)
COc1ccccc1NC1=NCC(=O)N1Cc1ccccc1 | -30.4% (inactive)
COc1ccccc1N1CCN(CC(=O)Nc2cc(C)nn2-c2nc(C)cc(C)n2)CC1 | -5.77% (inactive)
C(=N\n1cnnc1)/c1ccc(N2CCOCC2)s1 | -13.4% (inactive)
Cc1cc2cc(CN(Cc3ccc4c(c3)OCO4)C(=O)c3cnccn3)c3nnnn3c2cc1C | -6.95% (inactive)
CCOC(=O)C1CCCN(C(=O)CNC(=O)Cn2ccc3ccccc3c2=O)C1 (stereo not given) | -6.4% (inactive)
CN(C(=O)c1ccc(NC(=O)c2cnccn2)cc1)C1CCCCC1 | 2.12% (inactive)
CN(C)CCCNC(=O)CC(c1ccc(F)cc1)c1ccco1 (stereo not given) | -28.8% (inactive)
CCOC(=O)C1=CSC2=NS(=O)(=O)CCN12 | 3.57% (inactive)
O=C(Nc1ccc(Br)cc1Cl)c1cnccn1 | 1.88% (inactive)
CN1CCc2c(sc3nc(SCC(N)=O)n(-c4ccccc4)c(=O)c23)C1 | -17.8% (inactive)
O=C(Nc1nnc(-c2ccc3c(c2)CCCC3)o1)c1ccccc1Cl | -7.88% (inactive)
CSC(=NCCCN1CCOCC1)NS(=O)(=O)c1cccs1 | -13.8% (inactive)

SMILES | growth inhibition
O=C(N=c1nc2ccccn2s1)c1ccccc1 | -6.95% (inactive)
CCN(CC)CCOc1c(Br)ccc2c1sc1nc3n(c(=O)c12)CCC3 | -1.77% (inactive)
Cn1cnnc1SCc1ccc(C(=O)O)cc1 | -5.04% (inactive)
CCC(=O)N1CCc2cc(Br)cc(S(=O)(=O)N3CCN(c4ccccn4)CC3)c21 | -6.54% (inactive)
Cc1cc(=O)n2[nH]c(C)c(-c3ccc(Cl)cc3)c2n1 | 3.86% (inactive)
Cc1ccc2c(c1)c(C)c(C)n2CC(O)Cn1nc(C)cc1C (stereo not given) | -13% (inactive)
Cc1cccc(N(CC(=O)Nc2c(C)n(C)n(-c3ccccc3)c2=O)S(C)(=O)=O)c1C | -16.3% (inactive)
O=C(CSc1oc(-c2ccc(F)cc2)nc1S(=O)(=O)c1ccccc1)NCC1CCCO1 (stereo not given) | -15.8% (inactive)
CCOc1ccccc1NC(=O)CSc1nnc(-c2cnccn2)n1C | -24.8% (inactive)
CC1(C)Cc2c(c(=S)nc(-c3ccccc3)n2CCOCCO)CO1 | -16.5% (inactive)
COc1ccc(-c2cc3ccccc3n2CC(O)Cn2nc(C)cc2C)cc1 (stereo not given) | -6.15% (inactive)
CCOc1cc(CNC(=O)CN2C(=O)c3ccccc3S2(=O)=O)ccc1OC | -22.6% (inactive)
CNC(=O)C1C2C=CC3(O2)C1C(=O)N(CCOC)C3C(=O)NCc1ccc(OC)cc1 (stereo not given) | -11% (inactive)
COc1ccc(NS(=O)(=O)c2cccc(-c3nnc4n3CCCCC4)c2)cc1 | -9.52% (inactive)
CC(C)(C)NS(=O)(=O)c1ccc(OCC(=O)Nc2ccc3c(c2)OCCO3)cc1 | -11.5% (inactive)
O=c1[nH]c2ccc(S(=O)(=O)NCc3ccccn3)cc2s1 | -13.7% (inactive)
O=C(Nc1cccc(Cl)c1Cl)c1ccncc1 | -9.8% (inactive)
Cn1ccnc1SCC(=O)NC1CCCCC1 | -11.1% (inactive)
O=C(Nc1ccc(Cl)cc1)c1ccncc1 | -11.5% (inactive)
CCn1cc(C(=O)NC2CCCCCC2)c2cc(OC)c(OC)cc2c1=O | -29.2% (inactive)
